From ChEMBL document CHEMBL1141319, “Cinnamic ester derivatives from Oxalis pes-caprae (Bermuda buttercup)” (2007) come the findings set out here.

Test [1] has as its system Lactuca sativa. In words: Phytotoxicity against Lactuca sativa assessed as inhibition of seed germination relative to control. The class given is functional. The arrangement: concentration or dose not given beside the values. The essentials:
(§1)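 Lettuce seeds (cv. Napoli V.F.), selected for uniformity, 25 per 50 mm dish on filter paper with 5 mL test solution in 10 mM MES pH 6. Tested at 10^-4 M, diluted to 10-5–10-7 M. Dishes sealed and kept at 25 °C in the dark, with germination counted daily for 5 days. Seedlings frozen at -20 °C before measuring. Four replicates with parallel controls; results given as % difference from control, Student's t test.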

The subject of test [2] is Lactuca sativa. In words: Phytotoxicity against Lactuca sativa assessed as inhibition of shoot length at 100 uM relative to control. The format is functional. The arrangement: scale not given: the % may be the effect or the level left. In outline:
as §1

For test [3], the system named is Lactuca sativa. In words: Phytotoxicity against Lactuca sativa assessed as inhibition of root length at 0.1 mM relative to control. The class given is functional. The arrangement: scale not given: the % may be the effect or the level left. In outline:
as §1

The test system of test [4] is Lactuca sativa. Put plainly: Phytotoxicity against Lactuca sativa assessed as inhibition of root length upto 0.1 uM relative to control. The class given is functional, organism-based. The essentials:
as §1

The test system of test [5] is Lactuca sativa. In words: Phytotoxicity against Lactuca sativa assessed as inhibition of radical length at 0.1 uM to 0.1 mM relative to control. The format is functional. The arrangement: scale not given: the % may be the effect or the level left. The essentials: as §1
Test [6] deals with Lactuca sativa. Put plainly: Phytotoxicity against Lactuca sativa assessed as inhibition of shoot length at 0.1 uM to 0.1 mM relative to control. The arrangement: scale not given: the % may be the effect or the level left. The format is functional. In outline:
as §1

In test [7] the test system is Lactuca sativa. In words: Phytotoxicity against Lactuca sativa assessed as inhibition of seed germination at 1 to 10 nM relative to control. The class given is functional, organism-based.
Test [8] deals with Lactuca sativa. Put plainly: Phytotoxicity against Lactuca sativa assessed as inhibition of shoot length at 1 to 10 nM relative to control. The class given is functional, organism-based.

Active and inactive are the calls of the source. No cut-off for these calls is given here. Bounds are passed on as bounds.

For `COc1cc(/C=C/C(=O)OCCO)cc(OC)c1O`, the Activity came to 10% in test [1] and 30% in test [2].

For the molecule `O=C(/C=C/c1ccc(O)c(O)c1)OCCO`, the Activity in test [1] was 10%; in test [3], “>=80%”; in test [5] it was 100%; in test [6], 100%; in test [2], 100%. Further, in test [4], the outcome was Active. Moreover, the outcome in test [7] and in test [8] was inactive.

Regarding `COc1cccc(OC(=O)/C=C/c2cc(OC)c(OC)c(OC)c2)c1`, the Activity in test [1] amounted to 10%; in test [2], 60%.

As for `COc1cc(/C=C/C(=O)Oc2cccc(O)c2)cc(OC)c1O`, the figures for the Activity in test [1], in test [3] and in test [2] were 10%, “>=80%” and 60%, respectively.

As to `COc1cc(/C=C/C(=O)Oc2cccc(O)c2)cc(OC)c1OC`, the Activity is 10% in test [1], “>=80%” in test [3] and 60% in test [2].

Take `COc1cc(/C=C/C(=O)OCCO)cc(OC)c1OC`: the Activity in test [1] was 10%; in test [2], 30%.

For `COc1cc(/C=C/C(=O)OCCOC(C)=O)cc(OC)c1OC`, the Activity is 10% in test [1], “>=80%” in test [3] and 60% in test [2].
